Article PMC7113734 (Antiviral Research, 2016)
Values after ≈ are worked out from the molar mass of the structure shown. Read-outs that look alike come from different tables or passages of the source.

Key:
[1] = tested on: drug-resistant HIV-1 strains; assay: Antiviral activity against drug-resistant HIV-1 strains in MT-4; format: cell-based; settings: for EC50: MT-4
[2] = tested on: drug resistant clinical HIV isolates; assay: Antiviral activity against drug-resistant HIV-1 in PBMCs; format: cell-based; settings: Human immunodeficiency virus 1, PBMC
[3] = tested on: HL2/3 cells expressing HIV-1 gp120 and gp41 fusing with HeLa-CD4-LTR-β-gal cells; assay: Fusion inhibition assay; format: cell-based; settings: read-out: Fusion inhibition EC50 ± SD
How it was run: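 HeLa-CD4-LTR-β-Gal cells incubated with test compound for 1 h at 37°C/5% CO2, then co-cultured 48 h with HL2/3 cells. Cells lysed and β-galactosidase expression measured by chemiluminescent Gal-Screen.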

[4] = tested on: HIV attachment to HeLa-CD4-LTR-β-gal cells; assay: Attachment inhibition assay; format: cell-based, HIV-1; settings: Human immunodeficiency virus 1, read-out: Attachment inhibition EC50 ± SD
[5] = tested on: HIV strain 92US727; assay: Cell-to-cell virus transmission assay in fresh human PBMCs; format: cell-based, HIV-1
How it was run: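 HIV-infected fresh human PBMCs treated 3 days with six concentrations of test compound. Passaged every 3 days for three passages at fixed compound concentration; 80% of culture volume replaced with fresh compound-containing medium and uninfected cells. Cell-free supernatants collected on sub-culture days for RT activity and extracellular p24 antigen. TCID50 per passage by endpoint dilution.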

[6] = tested on: HIVIIIB; assay: Cell-to-cell virus transmission assay in CEM-SS cells; format: cell-based, HIV-1

Cc1ccnc2c1NC(=O)c1cccnc1N2C1CC1 [NVP, reference compound]
EC50 ([1]; Human immunodeficiency virus 1, read-out: Mean EC50 ± SD, positive control, AZT-resistant, RT 4xAZT (D67N/K70R/T215Y/K219Q)): 35 nM

Cc1cn([C@H]2C[C@H](N=[N+]=[N-])[C@@H](CO)O2)c(=O)[nH]c1=O [AZT, reference compound]
EC50 ([1]; Human immunodeficiency virus 1, read-out: Mean EC50 ± SD, positive control, AZT- and NNRTI-resistant, RT 4xAZT/L100I): 4 nM | EC50 ([1]; Human immunodeficiency virus 1, read-out: Mean EC50 ± SD, positive control, AZT- and NNRTI-resistant, RT 4xAZT/Y181C): 7 nM | EC50 ([1]; Human immunodeficiency virus 1, read-out: Mean EC50 ± SD, positive control, Atazanavir-resistant, PR I50L): 1.5 nM | EC50 ([1]; Human immunodeficiency virus 1, read-out: Mean EC50 ± SD, positive control, Didanosine-resistant, RT L74V): 2 nM | EC50 ([1]; Human immunodeficiency virus 1, read-out: Mean EC50 ± SD, positive control, Enfuviritide-resistant, Env V38A/N126K): 1.5 nM | EC50 ([1]; Human immunodeficiency virus 1, read-out: Mean EC50 ± SD, positive control, Indinavir-, Ritonavir-resistant, PR I84V): 2.5 nM | EC50 ([1]; Human immunodeficiency virus 1, read-out: Mean EC50 ± SD, positive control, Indinavir-, Ritonavir-resistant, PR V82A): 3.5 nM | EC50 ([1]; Human immunodeficiency virus 1, read-out: Mean EC50 ± SD, positive control, Indinavir-, Ritonavir-resistant, PR V82F/I84V): 2 nM | EC50 ([1]; Human immunodeficiency virus 1, read-out: Mean EC50 ± SD, positive control, Lamivudine-resistant, RT M184V): 0.55 nM | EC50 ([1]; Human immunodeficiency virus 1, read-out: Mean EC50 ± SD, positive control, NNRTI-resistant, RT K103N/Y181C): 2 nM | EC50 ([1]; Human immunodeficiency virus 1, read-out: Mean EC50 ± SD, positive control, NNRTI-resistant, RT K103N): 0.9 nM | EC50 ([1]; Human immunodeficiency virus 1, read-out: Mean EC50 ± SD, positive control, NNRTI-resistant, RT L100I): 0.65 nM | EC50 ([1]; Human immunodeficiency virus 1, read-out: Mean EC50 ± SD, positive control, NNRTI-resistant, RT V106A): 2 nM | EC50 ([1]; Human immunodeficiency virus 1, read-out: Mean EC50 ± SD, positive control, NNRTI-resistant, RT V108I): 1.5 nM | EC50 ([1]; Human immunodeficiency virus 1, read-out: Mean EC50 ± SD, positive control, NNRTI-resistant, RT V179D): 1 nM | EC50 ([1]; Human immunodeficiency virus 1, read-out: Mean EC50 ± SD, positive control, NNRTI-resistant, RT Y181C): 1 nM | EC50 ([1]; Human immunodeficiency virus 1, read-out: Mean EC50 ± SD, positive control, NNRTI-resistant, RT Y188C): 1.5 nM | EC50 ([1]; Human immunodeficiency virus 1, read-out: Mean EC50 ± SD, positive control, Raltegravir-resistant, IN Q148H/G140S): 2 nM | EC50 ([1]; Human immunodeficiency virus 1, read-out: Mean EC50 ± SD, positive control, Saquinavir-resistant, PR G48V/L90M): 3.5 nM

Cc1nnc(C(=O)NC(C)(C)c2nc(C(=O)NCc3ccc(F)cc3)c(O)c(=O)n2C)o1 [Raltegravir, reference compound]
EC50 ([2]; read-out: PBMC/HIV-1 EC50 ± SD, Multi-drug resistant AD. MDR): 2980 ± 540 nM | EC50 ([2]; read-out: PBMC/HIV-1 EC50 ± SD, Multi-drug resistant MDR769): 2370 ± 1510 nM | EC50 ([2]; read-out: PBMC/HIV-1 EC50 ± SD, NNRTI-resistant A17R): 1990 ± 40 nM | EC50 ([2]; read-out: PBMC/HIV-1 EC50 ± SD, NNRTI-resistant N119): 3540 ± 890 nM | EC50 ([2]; read-out: PBMC/HIV-1 EC50 ± SD, PI-resistant 144-44): 3870 ± 3250 nM | EC50 ([2]; read-out: PBMC/HIV-1 EC50 ± SD, PI-resistant 1002-60): 2970 ± 230 nM | EC50 ([2]; read-out: PBMC/HIV-1 EC50 ± SD, PI-resistant 1022-48): 1320 ± 170 nM | EC50 ([2]; read-out: PBMC/HIV-1 EC50 ± SD, PI-resistant 1026-60): 1770 ± 850 nM | EC50 ([2]; read-out: PBMC/HIV-1 EC50 ± SD, PI-resistant 1064-52): 860 ± 490 nM | EC50 ([2]; read-out: PBMC/HIV-1 EC50 ± SD, Wild Type 92US727): 10500 ± 12700 nM

enfuvirtide [reference compound]
EC50 [3]: 80 nM

COc1cc(-c2ccc(/N=N/c3ccc4c(S(=O)(=O)O)cc(S(=O)(=O)O)c(N)c4c3O)c(OC)c2)ccc1/N=N/c1ccc2c(S(=O)(=O)O)cc(S(=O)(=O)O)c(N)c2c1O [Chicago sky blue, reference compound]
EC50 [4]: 0.64 µg/mL (≈ 0.707 µM)

CC(C)c1nc(CN(C)C(=O)N[C@H](C(=O)N[C@@H](Cc2ccccc2)C[C@H](O)[C@H](Cc2ccccc2)NC(=O)OCc2cncs2)C(C)C)cs1 [RTV, reference compound]
Mean EC50 ± SD, positive control ([1]; {}): RTV 0.06 ± 0.02 nM

CC(C)(C)NC(=O)[C@@H]1C[C@@H]2CCCC[C@@H]2CN1C[C@@H](O)[C@H](Cc1ccccc1)NC(=O)[C@H](CC(N)=O)NC(=O)c1ccc2ccccc2n1 [Saquinavir, reference compound]
RT ([5]; Passage 1, 12.5 nM): 281 cpm | TCID50/mL ([5]; Passage 1, 12.5 nM): 3.08 × 10^3 TCID50/mL | p24 ([5]; Passage 1, 12.5 nM): 971 pg/mL | RT ([5]; Passage 2, 12.5 nM): 1394 cpm | TCID50/mL ([5]; Passage 2, 12.5 nM): 8.30 × 10^3 TCID50/mL | p24 ([5]; Passage 2, 12.5 nM): 3505 pg/mL | RT ([5]; Passage 3, 12.5 nM): 7015 cpm | TCID50/mL ([5]; Passage 3, 12.5 nM): 1.09 × 10^5 TCID50/mL | p24 ([5]; Passage 3, 12.5 nM): 61,275 pg/mL | RT ([6]; Passage 1, 20 nM): 25 cpm | TCID50/mL ([6]; Passage 1, 20 nM): 0 TCID50/mL | p24 ([6]; Passage 1, 20 nM): 794 pg/mL | RT ([6]; Passage 2, 20 nM): 107 cpm | TCID50/mL ([6]; Passage 2, 20 nM): 0 TCID50/mL | p24 ([6]; Passage 2, 20 nM): 1589 pg/mL | RT ([6]; Passage 3, 20 nM): 68 cpm | TCID50/mL ([6]; Passage 3, 20 nM): 0 TCID50/mL | p24 ([6]; Passage 3, 20 nM): 1085 pg/mL
